Experimental data reported in ChEMBL document CHEMBL1949555, “Piperazine-2,3-dicarboxylic acid derivatives as dual antagonists of NMDA and GluK1-containing kainate receptors” (J Med Chem, 2012).

Columns and labels:
[1] = molecular target: Ionotropic glutamate receptor NMDA 1/2D (Rattus norvegicus, UniProt P35439+Q62645); assay: Antagonist activity rat recombinant GluN1/GluN2D receptor expressed in Xenopus laevis oocytes assessed as inhibition of glutamate-induced response by two-electrode voltage-clamp electrophysiology assay; type: functional, cell-based, Oocyte; conditions: read-out: Ki(app)
[2] = molecular target: Glutamate receptor ionotropic, kainate 1 (Homo sapiens, UniProt P39086); assay: Antagonist activity at human recombinant GluK1 receptor expressed in human HEK293 cells assessed as inhibition of glutamate-stimulated calcium influx by fluorescence assay; type: functional, cell-based
Chain of Glutamate receptor ionotropic, kainate 1 (P39086 whole entry): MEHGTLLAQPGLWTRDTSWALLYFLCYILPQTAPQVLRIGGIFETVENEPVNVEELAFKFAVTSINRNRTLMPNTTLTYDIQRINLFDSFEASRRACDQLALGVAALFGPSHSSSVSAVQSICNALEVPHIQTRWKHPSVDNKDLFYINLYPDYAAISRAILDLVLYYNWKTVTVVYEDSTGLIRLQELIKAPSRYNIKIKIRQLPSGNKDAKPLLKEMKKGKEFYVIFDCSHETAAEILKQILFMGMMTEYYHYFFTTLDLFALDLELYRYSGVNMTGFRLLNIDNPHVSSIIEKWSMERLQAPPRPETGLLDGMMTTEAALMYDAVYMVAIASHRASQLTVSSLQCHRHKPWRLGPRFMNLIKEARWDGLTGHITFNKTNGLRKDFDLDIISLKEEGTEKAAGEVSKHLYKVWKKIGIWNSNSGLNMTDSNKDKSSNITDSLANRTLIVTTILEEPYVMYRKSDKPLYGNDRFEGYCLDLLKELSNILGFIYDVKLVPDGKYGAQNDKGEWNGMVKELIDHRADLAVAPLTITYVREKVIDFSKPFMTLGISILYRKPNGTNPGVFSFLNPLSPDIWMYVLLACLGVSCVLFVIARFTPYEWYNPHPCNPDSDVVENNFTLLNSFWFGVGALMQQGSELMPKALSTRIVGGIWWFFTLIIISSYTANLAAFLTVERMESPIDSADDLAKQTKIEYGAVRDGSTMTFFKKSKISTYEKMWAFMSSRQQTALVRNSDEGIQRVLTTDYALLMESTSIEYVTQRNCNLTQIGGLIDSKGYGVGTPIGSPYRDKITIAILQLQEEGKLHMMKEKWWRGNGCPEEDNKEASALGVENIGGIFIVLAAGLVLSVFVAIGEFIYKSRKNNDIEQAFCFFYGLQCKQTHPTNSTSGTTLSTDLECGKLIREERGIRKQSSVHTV
In short: (§1)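 HEK293 lines stably expressing homomeric human GluK1(Q) or GluK2(Q), passaged no more than 20 times. Ca2+ influx is read as fluorescence, with concanavalin A present. Test compound is added in a first run, then L-glutamate plus antagonist in a second run (final glutamate 30 μM for GluK1, 10 μM for GluK2). IC50 values are converted to KB. Means ± s.e.m.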

[3] = molecular target: Glutamate NMDA receptor; Grin1/Grin2a (Rattus norvegicus, UniProt P35439+Q00959); assay: Antagonist activity at rat recombinant GluN1/GluN2A receptor expressed in Xenopus laevis oocytes assessed as inhibition of glutamate-induced response by two-electrode voltage-clamp electrophysiology assay; type: functional, cell-based, Oocyte; conditions: read-out: Ki(app)
[4] = molecular target: Glutamate NMDA receptor; Grin1/Grin2b (Rattus norvegicus, UniProt P35439+Q00960); assay: Antagonist activity rat recombinant GluN1/GluN2B receptor expressed in Xenopus laevis oocytes assessed as inhibition of glutamate-induced response by two-electrode voltage-clamp electrophysiology assay; type: functional, cell-based, Oocyte; conditions: read-out: Ki(app)
In short: (§2)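 Two-electrode voltage clamp of oocytes expressing rat GluN1a with the given GluN2 subunit, held at −60 mV in buffer of 116 mM NaCl, 2 mM KCl, 0.3 mM BaCl2, 5 mM HEPES, pH 7.4. Response is the steady plateau to bath-applied 10 μM L-glutamate plus 10 μM glycine. IC50 converted to apparent Ki via Ki = IC50/(1 + [agonist]/EC50). Means ± s.e.m.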

[5] = molecular target: Glutamate NMDA receptor; Grin1/Grin2c (Rattus norvegicus, UniProt P35439+Q00961); assay: Antagonist activity rat recombinant GluN1/GluN2C receptor expressed in Xenopus laevis oocytes assessed as inhibition of glutamate-induced response by two-electrode voltage-clamp electrophysiology assay; type: functional, cell-based, Oocyte; conditions: read-out: Ki(app); in short: as §2
[6] = molecular target: Glutamate receptor ionotropic, kainate 2 (Homo sapiens, UniProt Q13002); assay: Antagonist activity at human recombinant GluK2 receptor expressed in human HEK293 cells assessed as inhibition of glutamate-stimulated calcium influx by fluorescence assay; type: functional, cell-based; in short: as §1
Chain of Glutamate receptor ionotropic, kainate 2 (Q13002 whole entry): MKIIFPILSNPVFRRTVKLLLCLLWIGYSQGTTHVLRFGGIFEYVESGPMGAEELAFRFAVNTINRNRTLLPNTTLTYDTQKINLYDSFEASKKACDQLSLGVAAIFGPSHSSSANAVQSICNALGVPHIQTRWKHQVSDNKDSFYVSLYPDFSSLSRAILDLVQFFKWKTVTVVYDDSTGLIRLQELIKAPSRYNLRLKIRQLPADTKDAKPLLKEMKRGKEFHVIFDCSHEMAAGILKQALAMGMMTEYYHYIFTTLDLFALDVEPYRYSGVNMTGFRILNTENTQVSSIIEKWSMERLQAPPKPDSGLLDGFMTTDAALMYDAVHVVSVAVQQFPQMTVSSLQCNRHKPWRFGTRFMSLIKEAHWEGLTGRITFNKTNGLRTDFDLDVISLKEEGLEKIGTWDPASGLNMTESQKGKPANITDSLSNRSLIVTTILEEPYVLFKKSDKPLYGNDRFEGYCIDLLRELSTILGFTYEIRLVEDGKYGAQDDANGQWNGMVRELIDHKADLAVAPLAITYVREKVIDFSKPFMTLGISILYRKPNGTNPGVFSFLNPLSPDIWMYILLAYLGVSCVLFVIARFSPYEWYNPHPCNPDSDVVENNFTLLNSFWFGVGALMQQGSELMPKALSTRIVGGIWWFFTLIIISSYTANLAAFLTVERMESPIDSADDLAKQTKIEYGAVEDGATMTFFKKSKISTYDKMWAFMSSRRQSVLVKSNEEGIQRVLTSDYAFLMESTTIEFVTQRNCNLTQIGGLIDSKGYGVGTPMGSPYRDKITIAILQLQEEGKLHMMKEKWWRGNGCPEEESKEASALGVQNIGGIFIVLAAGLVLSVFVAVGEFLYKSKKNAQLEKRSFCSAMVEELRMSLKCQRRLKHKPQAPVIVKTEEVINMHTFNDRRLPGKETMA

Rattus norvegicus [7] = species on record: Rattus norvegicus; assay: Selectivity ratio of Ki(app) for rat recombinant GluN1/GluN2A receptor to Ki(app) for rat recombinant GluN1/GluN2D receptor
Rattus norvegicus [8] = species on record: Rattus norvegicus; assay: Selectivity ratio of Ki(app) for rat recombinant GluN1/GluN2B receptor to Ki(app) for rat recombinant GluN1/GluN2D receptor
In short: (§3)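 Rat GluN1a is co-expressed with GluN2A, 2B, 2C or 2D in Xenopus oocytes and recorded by two-electrode voltage clamp at −60 mV. Buffer is 116 mM NaCl, 2 mM KCl, 0.3 mM BaCl2, 5 mM HEPES, pH 7.4. The plateau response to bath-applied 10 μM L-glutamate plus 10 μM glycine is measured. Apparent Ki is IC50/(1+[agonist]/EC50).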

Rattus norvegicus [9] = species on record: Rattus norvegicus; assay: Selectivity ratio of Ki(app) for rat recombinant GluN1/GluN2C receptor to Ki(app) for rat recombinant GluN1/GluN2D receptor; in short: as §3
[10] = system: Kainate receptors (Rattus norvegicus); assay: Displacement of [3H]-Kainate from native kainate receptors in rat brain homogenate; conditions: concentration not given here
[11] = molecular target: Glutamate NMDA receptor; Grin1/Grin2a (Rattus norvegicus) (UniProt P35439+Q00959); assay: Antagonist activity at rat recombinant GluN1/GluN2A receptor expressed in Xenopus laevis oocytes assessed as inhibition of glutamate-induced response at 100 uM by two-electrode voltage-clamp electrophysiology assay; type: functional, cell-based; conditions: Oocyte
In short: (§4)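 Rat GluN1a co-expressed with GluN2A, 2B, 2C or 2D in Xenopus oocytes. Two-electrode voltage clamp at −60 mV in buffer of 116 mM NaCl, 2 mM KCl, 0.3 mM BaCl2, 5 mM HEPES, pH 7.4. Response is the steady plateau evoked by bath-applied 10 μM L-glutamate plus 10 μM glycine. Read-out is percent antagonism by 100 μM test compound.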

[12] = molecular target: Glutamate NMDA receptor; Grin1/Grin2b (Rattus norvegicus) (UniProt P35439+Q00960); assay: Antagonist activity rat recombinant GluN1/GluN2B receptor expressed in Xenopus laevis oocytes assessed as inhibition of glutamate-induced response at 100 uM by two-electrode voltage-clamp electrophysiology assay; type: functional, cell-based; conditions: Oocyte; in short: as §4
[13] = molecular target: Ionotropic glutamate receptor NMDA 1/2D (Rattus norvegicus) (UniProt P35439+Q62645); assay: Antagonist activity rat recombinant GluN1/GluN2D receptor expressed in Xenopus laevis oocytes assessed as inhibition of glutamate-induced response at 100 uM by two-electrode voltage-clamp electrophysiology assay; type: functional, cell-based; conditions: Oocyte; in short: as §4
[14] = molecular target: Glutamate NMDA receptor; Grin1/Grin2c (Rattus norvegicus) (UniProt P35439+Q00961); assay: Antagonist activity rat recombinant GluN1/GluN2C receptor expressed in Xenopus laevis oocytes assessed as inhibition of glutamate-induced response at 100 uM by two-electrode voltage-clamp electrophysiology assay; type: functional, cell-based; conditions: Oocyte; in short: as §4
[15] = Selectivity ratio of Kb for human recombinant GluK1 receptor to Ki(app) for rat recombinant GluN1/GluN2D receptor

Row | Compound | Ki [1] | Kb [2] | Ki [3] | Ki [4] | Ki [5] | Kb [6] | further results
1 | O=C(O)[C@H]1NCCN(Cc2ccc3c(ccc4ccccc43)c2)[C@H]1C(=O)O | 3.2 µM | 39 µM |  |  |  |  | 
2 | O=C(O)[C@H]1NCCN(S(=O)(=O)c2ccc(-c3ccccc3)cc2)[C@H]1C(=O)O | 10.9 µM | > 100 µM |  |  |  |  | 
3 | O=C(O)[C@H]1NCCN(C(=O)c2ccc3cc(F)ccc3c2)[C@H]1C(=O)O (relative stereo) | 5.1 µM | 52.9 µM | 7.4 µM | 12.3 µM | 3.6 µM |  | 
4 | O=C(O)[C@H]1NCCN(C(=O)c2ccc3cc(I)ccc3c2)[C@H]1C(=O)O (relative stereo) | 1.6 µM | 7.5 µM | 3 µM | 1.3 µM | 1.8 µM | > 100 µM | 
5 | O=C(O)[C@@H]1NCCN(C(=O)c2ccc3c(ccc4ccccc43)c2)[C@H]1C(=O)O (racemic) | 6 µM | 59.2 µM |  |  |  |  | 
6 | O=C(O)[C@H]1NCCN(C(=O)c2ccc3ccc4ccccc4c3c2)[C@H]1C(=O)O | 2.4 µM | 14.2 µM | 22 µM | 17.2 µM | 5.2 µM | > 100 µM | Ratio Ki(app) (Rattus norvegicus [7]): 10; Ratio Ki(app) (Rattus norvegicus [8]): 7; Ratio Ki(app) (Rattus norvegicus [9]): 2; inhibition [10]: 10%
7 | O=C(O)[C@H]1NCCN(C(=O)c2ccc3c(ccc4cc(Br)ccc43)c2)[C@H]1C(=O)O | 0.15 µM | 8 µM |  |  |  | > 100 µM | 
8 | O=C(O)C1NCCN(C(=O)c2ccc3c(ccc4ccccc43)c2)C1C(=O)O (racemic) [listing 1 of 2 here] |  | 7.5 µM |  |  |  | > 100 µM | 
9 | O=C(O)[C@H]1NCCN(C(=O)c2ccc(-c3ccccc3)cc2)[C@H]1C(=O)O | 4.3 µM | 9.8 µM |  |  |  | > 100 µM | 
10 | O=C(O)[C@H]1NCCN(C(=O)c2ccc3c(c2)CCc2ccccc2-3)[C@H]1C(=O)O | 0.57 µM | 14.1 µM |  |  |  | > 100 µM | 
11 | O=C(O)[C@H]1NCCN(C(=O)c2ccc3ccccc3c2)[C@H]1C(=O)O |  | 45.6 µM |  |  |  |  | 
12 | O=C(O)c1ccc2cc(C(=O)N3CCN[C@H](C(=O)O)[C@@H]3C(=O)O)ccc2c1 (relative stereo) | > 100 µM | 59.7 µM | > 100 µM | > 100 µM | > 100 µM |  | inhibition [11]: < 5%; inhibition [12]: < 5%; inhibition [13]: < 5%; inhibition [14]: < 5%
13 | O=C(O)[C@@H]1[C@H](C(=O)O)NCCN1C(=O)c1ccc2c(ccc3ccccc32)c1 | 0.09 µM | 3 µM | 0.21 µM | 0.22 µM | 0.07 µM | > 100 µM | Ratio [15]: 30
14 | O=C(O)C1NCCN(C(=O)c2ccc3c(ccc4ccccc43)c2)C1C(=O)O (single isomer, unassigned; (+)) |  | 82 µM |  |  |  |  | 
15 | O=C(O)C1NCCN(C(=O)c2ccc3c(ccc4ccccc43)c2)C1C(=O)O (racemic) [listing 2 of 2 here] | 0.13 µM |  | 0.55 µM | 0.31 µM | 0.1 µM |  | 
16 | O=C(O)[C@H]1NCCN(C(=O)c2ccc(/N=N/c3ccccc3)cc2)[C@H]1C(=O)O (relative stereo) | 10.8 µM |  | 99.3 µM | 12.9 µM | 28 µM | > 100 µM | 
17 | O=C(O)[C@H]1NCCN(C(=O)c2ccc3cc(Br)ccc3c2)[C@H]1C(=O)O (relative stereo) | 2.2 µM | 16.2 µM | 4.1 µM | 2.7 µM | 2.1 µM |  | 
18 | O=C(O)[C@H]1NCCN(C(=O)c2ccc(C#Cc3ccccc3)cc2)[C@H]1C(=O)O (relative stereo) | 10.5 µM |  | 138 µM | 24.1 µM | 21.4 µM | > 100 µM | 
19 | O=C(O)[C@H]1NCCN(C(=O)c2ccc3c(c2)CCc2cc(Br)ccc2-3)[C@H]1C(=O)O | 1 µM | 11.5 µM |  |  |  |  | 
20 | O=C(O)[C@H]1NCCN(C(=O)c2ccc3cc4ccccc4cc3c2)[C@H]1C(=O)O (relative stereo) | 2.5 µM | 14.4 µM | 10.5 µM | 5.2 µM | 3.4 µM | > 100 µM | 
21 | O=C(O)[C@H]1NCCN(C(=O)c2ccc(CCc3ccccc3)cc2)[C@H]1C(=O)O (relative stereo) | > 100 µM | 16.7 µM | > 100 µM | > 100 µM | > 100 µM |  | inhibition [11]: 11.5%; inhibition [12]: > 5%; inhibition [13]: 10.2%; inhibition [14]: 29.1%
22 | O=C(O)[C@H]1NCCN(C(=O)c2ccc3cc(Cl)c4ccccc4c3c2)[C@H]1C(=O)O (relative stereo) | 1.7 µM | 21.8 µM | 7.2 µM | 15.2 µM | 3.2 µM |  | 
23 | O=C(O)[C@H]1NCCN(C(=O)CCc2ccc3ccccc3c2)[C@H]1C(=O)O (relative stereo) | 2.7 µM | 67.8 µM | 5.1 µM | 2.3 µM | 4.1 µM |  | 
24 | O=C(O)[C@H]1NCCN(C(=O)c2ccc3cc(Br)c4ccccc4c3c2)[C@H]1C(=O)O (relative stereo) | 1.2 µM | 12.8 µM | 11.5 µM | 8 µM | 2.8 µM | > 100 µM | Ratio Ki(app) (Rattus norvegicus [7]): 10; Ratio Ki(app) (Rattus norvegicus [8]): 7; Ratio Ki(app) (Rattus norvegicus [9]): 2; Ratio [15]: 9; inhibition [10]: 10%
